Tests used:
[1] = Amplification of HSF1 transcriptional activity in human heat shock-induced HeLa cells assessed as granule formation treated 1 hr before heat shock challenge measured after 2 hrs without recovery time by immunocytochemical staining
[2] = molecular target: T1, Heat shock factor protein 1 (Homo sapiens, UniProt Q00613); assay: Amplification of HSF1 transcriptional activity in human heat shock-induced HeLa cells assessed as granule formation treated 1 hr before heat shock challenge measured after 2 hrs without recovery time by immunocytochemical staining
T1 sequence (Q00613 whole entry): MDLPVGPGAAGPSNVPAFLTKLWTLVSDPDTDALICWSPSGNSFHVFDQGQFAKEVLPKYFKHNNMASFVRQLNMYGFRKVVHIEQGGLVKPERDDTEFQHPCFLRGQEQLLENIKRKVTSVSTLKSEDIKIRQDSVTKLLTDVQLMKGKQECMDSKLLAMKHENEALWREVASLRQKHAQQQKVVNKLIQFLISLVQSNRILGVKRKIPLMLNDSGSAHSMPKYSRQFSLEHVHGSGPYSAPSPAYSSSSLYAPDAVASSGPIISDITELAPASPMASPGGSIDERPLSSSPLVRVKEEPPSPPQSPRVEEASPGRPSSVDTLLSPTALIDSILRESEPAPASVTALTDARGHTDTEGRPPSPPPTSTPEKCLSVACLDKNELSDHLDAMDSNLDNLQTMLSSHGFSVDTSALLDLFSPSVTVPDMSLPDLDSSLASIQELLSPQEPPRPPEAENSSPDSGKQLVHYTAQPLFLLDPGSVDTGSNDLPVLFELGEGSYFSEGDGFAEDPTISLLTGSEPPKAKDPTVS
In short: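 HeLa cells given compound 1 h before mild heat shock at 41 °C for 2 h, no recovery; compound diluted 200-fold, 0.3 to 80 µM. Unstressed control plates kept at 37 °C for 3 h. HSF1 immunocytochemical staining, imaged at 10×.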

[3] = molecular target: T1, Heat shock factor protein 1; assay: Amplification of HSF1 transcriptional activity in human HeLa cells assessed as granule formation pretreated for 3 hrs by immunocytochemical staining
In short: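 HeLa cells pretreated with compound 1 h, then mild heat shock 41 °C for 2 h, no recovery; control arm pretreated 3 h at 37 °C without heat shock. Compound diluted 200-fold, 0.3 to 80 µM range.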

EC50 [1] | SMILES | also measured
40.8 µM | CCCCn1nc(-c2nc3ccccc3[nH]2)nc2c(=O)n(C)c(=O)nc1-2 [3-(1H-benzo[d]imidazol-2-yl)-1-butyl-6-methylpyrimido[5,4-e][1,2,4]triazine-5,7(1H,6H)-dione] | 
20.6 µM | CCn1nc(-c2ccc(C)o2)[n+]([O-])c2c(=O)n(C)c(=O)nc1-2 [1-ethyl-6-methyl-3-(5-methylfuran-2-yl)-5,7-dioxo-1,5,6,7-tetrahydropyrimido[5,4-e][1,2,4]triazine 4-oxide] | 
9.9 µM | CCCCn1nc(-c2ccc(C)o2)nc2c(=O)n(C)c(=O)nc1-2 [1-butyl-6-methyl-3-(5-methylfuran-2-yl)pyrimido[5,4-e][1,2,4]triazine-5,7(1H,6H)-dione] | 
 | C=c1c(O)c(O)cc2c1=CC=C1[C@@]2(C)CC[C@@]2(C)[C@@H]3C[C@](C)(C(=O)O)CC[C@]3(C)CC[C@]12C | EC50 [2]: 1.1 µM; EC50 [3]: 2.6 µM
2.5 µM | CCCCn1nc(-c2ccc3ccccc3n2)nc2c(=O)n(C)c(=O)nc1-2 [1-butyl-6-methyl-3-(quinolin-2-yl)pyrimido[5,4-e][1,2,4]triazine-5,7(1H,6H)-dione] | 
11.6 µM | CCn1nc(-c2ccc(C)s2)[n+]([O-])c2c(=O)n(C)c(=O)nc1-2 [1-ethyl-6-methyl-3-(5-methylthiophen-2-yl)-5,7-dioxo-1,5,6,7-tetrahydropyrimido[5,4-e][1,2,4]triazine 4-oxide] | 
8.6 µM | CCCCn1nc(-c2ccc(C)s2)[n+]([O-])c2c(=O)n(C)c(=O)nc1-2 [1-butyl-6-methyl-3-(5-methylthiophen-2-yl)-5,7-dioxo-1,5,6,7-tetrahydropyrimido[5,4-e][1,2,4]triazine 4-oxide] | 
1.3 µM | CC(C)Cn1nc(-c2nc3ccccc3s2)nc2c(=O)n(C)c(=O)nc1-2 [3-(benzo[d]thiazol-2-yl)-1-isobutyl-6-methylpyrimido[5,4-e][1,2,4]triazine-5,7(1H,6H)-dione] | 
2.5 µM | CC(C)CCn1nc(-c2nc3ccccc3s2)nc2c(=O)n(C)c(=O)nc1-2 [3-(benzo[d]thiazol-2-yl)-1-isopentyl-6-methylpyrimido[5,4-e][1,2,4]triazine-5,7(1H,6H)-dione] | 
39.8 µM | CCn1nc(-c2ncc[nH]2)nc2c(=O)n(C)c(=O)nc1-2 [1-ethyl-3-(1H-imidazol-2-yl)-6-methylpyrimido[5,4-e][1,2,4]triazine-5,7(1H,6H)-dione] | 
14.8 µM | CCCCn1nc(-c2ccccc2)nc2c(=O)n(C)c(=O)nc1-2 [1-butyl-6-methyl-3-phenylpyrimido[5,4-e][1,2,4]triazine-5,7(1H,6H)-dione] | 
17.3 µM | CCn1nc(-c2ccc(C)s2)nc2c(=O)n(C)c(=O)nc1-2 [1-ethyl-6-methyl-3-(5-methylthiophen-2-yl)pyrimido[5,4-e][1,2,4]triazine-5,7(1H,6H)-dione] | 
4.1 µM | Cn1c(=O)nc2n(Cc3ccccc3)nc(-c3nc4ccccc4s3)nc-2c1=O [3-(benzo[d]thiazol-2-yl)-1-benzyl-6-methylpyrimido[5,4-e][1,2,4]triazine-5,7(1H,6H)-dione] | 
2.1 µM | CCCCn1nc(-c2nccs2)nc2c(=O)n(C)c(=O)nc1-2 [1-butyl-6-methyl-3-(thiazol-2-yl)pyrimido[5,4-e][1,2,4]triazine-5,7(1H,6H)-dione] | 
10.1 µM | CCn1nc(-c2ccco2)nc2c(=O)n(C)c(=O)nc1-2 [1-ethyl-3-(furan-2-yl)-6-methylpyrimido[5,4-e][1,2,4]triazine-5,7(1H,6H)-dione] | 
24.7 µM | CCn1nc(-c2ccc[nH]2)[n+]([O-])c2c(=O)n(C)c(=O)nc1-2 [1-ethyl-6-methyl-5,7-dioxo-3-(1H-pyrrol-2-yl)-1,5,6,7-tetrahydropyrimido[5,4-e][1,2,4]triazine 4-oxide] | 
16.8 µM | CCCCn1nc(-c2ccc(C)s2)nc2c(=O)n(C)c(=O)nc1-2 [1-butyl-6-methyl-3-(5-methylthiophen-2-yl)pyrimido[5,4-e][1,2,4]triazine-5,7(1H,6H)-dione] | 
7.7 µM | CCCCn1nc(-c2ncc[nH]2)nc2c(=O)n(C)c(=O)nc1-2 [1-butyl-3-(1H-imidazol-2-yl)-6-methylpyrimido[5,4-e][1,2,4]triazine-5,7(1H,6H)-dione] | 
46.3 µM | CCn1nc(-c2ccc(C)o2)nc2c(=O)n(C)c(=O)nc1-2 [1-ethyl-6-methyl-3-(5-methylfuran-2-yl)pyrimido[5,4-e][1,2,4]triazine-5,7(1H,6H)-dione] | 
10 µM | CCCCn1nc(-c2ccc(C)o2)[n+]([O-])c2c(=O)n(C)c(=O)nc1-2 [1-butyl-6-methyl-3-(5-methylfuran-2-yl)-5,7-dioxo-1,5,6,7-tetrahydropyrimido[5,4-e][1,2,4]triazine 4-oxide] | 
14 µM | Cn1c(=O)nc2n(Cc3ccc(F)cc3)nc(-c3nc4ccccc4s3)nc-2c1=O [3-(benzo[d]thiazol-2-yl)-1-(4-fluorobenzyl)-6-methylpyrimido[5,4-e][1,2,4]triazine-5,7(1H,6H)-dione] | 
35 µM | CCn1nc(-c2ccc[nH]2)nc2c(=O)n(C)c(=O)nc1-2 [1-ethyl-6-methyl-3-(1H-pyrrol-2-yl)pyrimido[5,4-e][1,2,4]triazine-5,7(1H,6H)-dione] | 

SMILES | EC50 [1] | also measured
CCn1nc(-c2cccs2)nc2c(=O)n(C)c(=O)nc1-2 [1-ethyl-6-methyl-3-thiophen-2-yl-pyrimido[5,4-e][1,2,4]triazine-5,7-dione] | 5.1 µM | 

— BindingDB's records for doi:10.1016/j.bmcl.2009.05.073 (Cytrx, 2009)
